# Most compounds without a hit are left out; they make up all but 1.9% or so of the library.
# FXN GAA850 act – FXN promoter activators, primary screen, cell-based, luciferase luminescence, HEK293 lucGAA850 | activation, % at 6 µM | HEK293 lucGAA850 FXN promoter luciferase reporter, 24 h; percent of 10 µM SAHA response | hit rate 0.56% among 360,000 | AID 540364, 2011;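 active = activation above the average of all compounds screened plus 3 SD, cutoff fixed separately per campaign, cut at about 7.5% in these data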;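 note: 0% = DMSO wells and 100% = 10 µM SAHA wells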
# Neddyl block – inhibitors of cullin neddylation, primary screen, biochemical, TR-FRET, uHTS, NAE and Ubc12 | hit rate 0.58% among 360,000 | AID 651699, 2012 | inhibition, % at 25 µM; in the data active = inhibition above about 36%
# proCasp3 act – activators of human procaspase-3 D3A mutant, primary screen, biochemical, absorbance, PC-3 D3A mutant, single concentration; activation, % at 8.5 µM; hit rate 0.11% among 330,000; recombinant procaspase-3 D3A, Ac-DEVD-pNA absorbance 405 nm; Caspase-3 (Homo sapiens), P42574;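 active = activation above the mean of all tested compounds plus 3 SD, cut at about 21% in these data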;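 note: 0% = DMSO alone and 100% = DMSO wells spiked with extra 5 µM PC-3 D3A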
# Target sequence (P42574 whole entry D9A/D28A/D175A): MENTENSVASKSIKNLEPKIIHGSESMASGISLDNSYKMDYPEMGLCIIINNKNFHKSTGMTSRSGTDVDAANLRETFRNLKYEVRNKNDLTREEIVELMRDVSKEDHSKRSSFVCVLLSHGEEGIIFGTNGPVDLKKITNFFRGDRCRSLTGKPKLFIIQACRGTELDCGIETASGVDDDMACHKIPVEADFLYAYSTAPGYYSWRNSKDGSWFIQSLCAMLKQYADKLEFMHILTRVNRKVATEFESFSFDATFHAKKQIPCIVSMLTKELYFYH
#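 Assay system: Autoprocessing-dead procaspase-3 D3A mutant enzyme; also added: Ac-DEVD-pNA; doses: one concentration, 8.5 µM nominal, 0.8% DMSO; times: 1 h compound preincubation, 2 h substrate hydrolysis at 25 °C; technique: 405 nm absorbance of p-nitroaniline, reads at 0 and 120 min; measure: % activation between DMSO and enzyme-spiked controls; repeats: single replicate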
# HIF act – HIF pathway transcriptional activators, primary screen, cell-based, U2OS HRE-luciferase, luminescence. U2OS HRE-luciferase reporter; normalized: DMSO 0%, desferrioxamine 100%. hit rate 0.32% among 300,000. activation, % at 7.5 µM (by protocol). AID 1910, 2009;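 active = mean activation of at least 10% of the iron chelator positive control signal, with at least half of replicates also reaching 10%; inconclusive = mean and replicate majority disagree about reaching 10%; inactive = mean and most replicates under 10%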
# procasp7 counter – procaspase-7 activators, primary screen, counter-screen for procaspase-3 activator project, biochemical, absorbance, HTS, human | activation, % at 8.5 µM | hit rate 0.093% among 330,000 | recombinant procaspase-7, Ac-DEVD-pNA absorbance 405 nm; D23A/D198A/D206A triple mutant, cannot self-cleave; scale: DMSO 0, 5 µM enzyme 100 | Caspase-7 (Homo sapiens), P55210;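 active = percent activation above the screen-wide mean plus 3 SD, cut at about 25% in these data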
# Target sequence (P55210 whole entry D23A/D198A/D206A): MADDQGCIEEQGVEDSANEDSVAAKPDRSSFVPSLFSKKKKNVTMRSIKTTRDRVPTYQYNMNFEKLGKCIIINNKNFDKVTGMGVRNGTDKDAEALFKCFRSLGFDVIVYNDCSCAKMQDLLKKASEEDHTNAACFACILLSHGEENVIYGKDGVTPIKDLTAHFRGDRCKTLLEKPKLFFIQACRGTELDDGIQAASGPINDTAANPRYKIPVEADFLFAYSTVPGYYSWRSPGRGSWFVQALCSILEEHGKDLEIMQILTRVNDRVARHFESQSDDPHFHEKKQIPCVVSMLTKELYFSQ
#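 signal = Epi-absorbance of released pNA at 405 nm, two timepoints | assay system = Uncleavable procaspase-7 mutant enzyme | reagent = Ac-DEVD-pNA substrate, 400 µM as added | times = 1 h enzyme–compound preincubation and 2 h substrate reaction, both 25 °C | benchmarks = low DMSO alone, high DMSO plus 5 µM PC-7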
# Calb FLC – C. albicans growth inhibition with fluconazole, primary screen, CaCi-2 strain, Alamar Blue fluorescence | C. albicans CaCi-2 + fluconazole, 48 h | growth inhibition, % (test concentration not listed) | hit rate 0.57% among 300,000;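 active = growth inhibition above about 58% in most replicates, limit read from the data, passing the limit was not always enough; inconclusive = exactly half the replicates above a set limit; inactive = most replicates below a set limit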;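 note: all wells also contain fluconazole at 8 µg/ml as a sub-toxic cotreatment; 0% = median of DMSO wells and 100% = median of geldanamycin control wells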
# Numbers without * were called inactive; ? = inconclusive; · = no result shown.
SMILES,FXN GAA850 act,Neddyl block,proCasp3 act,HIF act,procasp7 counter,Calb FLC
COc1ccc(C2=NN(c3ccc(C=O)cc3)C(c3ccccc3)C2)cc1 (stereo not drawn),·,·,-51.7,1.2,-51.1,-3.6
Cc1csc(=O)n1CCC(=O)OCC(=O)N(C)c1c(N)n(Cc2ccccc2)c(=O)[nH]c1=O,0.0,-8.8,·,·,·,·
COCC1OC(OC(C)C(O)c2cnc3nc(N)[nH]c(=O)c3n2)C(O)C(OC)C1O (stereo not drawn),0.9,·,·,·,·,·
CCc1ccc2[nH]c(=O)c(C3C(C#N)=C(N)Oc4c3ccc3cccnc43)cc2c1 (stereo not drawn),-1.7,-31.9,13.4,3.3,-1.7,109.5*
C/C(=N\Nc1ccc([N+](=O)[O-])cc1)c1ccc(O)cc1,2.5,-83.5,-17.8,5.2,-24.7,113.0*
COc1ccc(-n2nnnc2C(c2ccccc2OC(F)(F)F)N2CCN(C/C=C/c3ccccc3)CC2)cc1 (stereo not drawn),·,1.9,·,·,·,·
OC[C@@H]1CN(Cc2ccc(F)cc2)C[C@H](n2cnc3c(NCc4ccc(F)cc4)ncnc32)O1,1.6,5.3,·,·,·,·
COc1ccc(C2NC(=S)NC3=C2CCCC3=C2SCCS2)cc1 (stereo not drawn),3.7,-258.4,-4.0,235.5*,-2.6,3.9
COc1cccc(-c2sc3ccc(OC)cc3c2C#CC(C)(C)O)c1,3.3,-6.5,-3.2,·,-9.5,·
CCOC(=O)C1=CN(CC2CCCCC2)CCC1=O,0.5,3.1,·,·,·,·
Cc1ccc(S(=O)(=O)CC(CN2CCOCC2)N2CCOCC2)cc1 (stereo not drawn),1.8,8.1,3.2,-0.2,-9.3,-18.7
Cn1c(-c2ccccc2)c(Sc2ccccc2)c2cc(-c3ccc4cc[nH]c4c3)ccc21,·,-101.5,·,·,·,·
O=C(Nc1nc(-c2ccccn2)cs1)c1ccco1,-2.0,2.8,0.4,2.8,-2.0,16.9
Cc1c(Cc2ccccc2)c(=O)oc2c(O)c(O)ccc12,4.1,·,·,0.1,·,108.4*
COc1ccc(CC(=O)Nc2nc(OCCN3CCCC3=O)cnc2-c2cccc(C(F)(F)F)c2)cc1,-1.8,-6.6,·,·,·,·
Cn1c(CSc2nc3ccccc3n2C)nc2ccccc21,1.9,5.3,0.9,1.3,-9.7,26.5
Cc1nc(NC(=O)c2c(-c3ccccc3)noc2C)sc1C(=O)N(C)C,3.3,0.8,·,·,·,120.4*
O=C(NCc1ccccc1)c1nc(-c2c(F)cccc2F)oc1-c1ccccc1,·,44.4*,·,·,·,·
O=C(NCCc1ccccc1)C1Cc2c(-c3ccccc3Oc3ccccc3)ccnc2O1 (stereo not drawn),-3.1,-9.5,·,·,·,·
O=C(Nc1cccc(-c2cn3c(n2)SCC3)c1)c1ccc(Br)o1,-0.3,2.0,-1.2,·,0.3,121.2*
COc1cccc(-c2nnc(SCC(=O)NC3CCS(=O)(=O)C3)n2C)c1 (stereo not drawn),-0.1,-3.3,-6.0,·,-12.7,·
CC1(C(=O)NS(=O)(=O)c2cccc(Cl)c2)CCN1C(=O)C1(c2ccc(Cl)cc2)CCC1 (stereo not drawn),-0.2,-7.6,·,·,·,·
CC(OC(=O)CCOc1ccccc1)C(=O)NC1CC1 (stereo not drawn),0.9,7.1,0.1,-0.1,7.9,-2.4
Fc1ccccc1NC(=S)Nc1ccc(Br)cc1,4.4,8.9,4.3,80.5*,4.8,-16.9
COCC(=O)N1CCC2CC1c1c(-c3ccc(C(F)(F)F)cc3)cccc12 (stereo not drawn),-1.2,-6.7,·,·,·,·
SMILES,FXN GAA850 act,Neddyl block,proCasp3 act,HIF act,procasp7 counter,Calb FLC
CCC(=O)N1CCC1(C)C(=O)Nc1cc(OC)ccc1OC (stereo not drawn),0.1,11.0,·,·,·,·
CNNC(=O)C(C)NC(=O)c1ccc(Br)cc1 (stereo not drawn),1.0,-1.6,3.9,38.4*,1.2,1.0
CC(=O)NC/C(C)=N\Nc1ccc([N+](=O)[O-])cc1,-0.5,-14.9,-2.4,0.1,18.0,112.9*
O=C(Nc1nc(-c2ccccn2)cs1)c1ccc(Br)s1,-1.5,-65.2,0.6,0.1,-11.2,92.6*
COc1ccc(C(=O)NCC(c2ccccc2)N2CCCC2)cc1S(=O)(=O)N1CCOCC1 (stereo not drawn),3.7,9.3,2.6,·,-2.1,·
O=C(Nc1nnc(-c2cccs2)o1)c1cccc(F)c1,-0.6,-7.5,4.2,0.5,-0.4,87.5*
O=C(/C=C/c1ccccc1)NNC(=O)c1cccc(Cl)c1,0.7,-15.8,0.7,-0.2,7.8,0.4
CCOCCCNC(=S)Nc1cc(C)cc(C)c1,-0.2,-1.9,-1.9,143.1*,-3.6,-3.0
O=C(CS(=O)(=O)Nc1ccc(F)cc1Cl)Nc1ccc(F)cc1Cl,-1.0,-0.1,-4.9,1.1,-8.9,78.8*
O=C(N/N=C/c1cc(Br)cc(Br)c1O)c1ccncc1,·,·,-3.5,12.8*,-5.3,?
O=C(/C=C/c1ccccc1)NNc1ccc(Cl)cc1,-1.8,-0.5,1.5,-0.2,-2.0,97.3*
CCOC(=O)C(N=Nc1nn[nH]n1)C(C)=O (stereo not drawn),-1.5,-15.0,·,·,·,·
NS(=O)(=O)c1ccc(NC(=O)COC(=O)C2CC2)cc1,0.3,-7.0,-3.2,·,1.6,·
Nc1cc(C(=O)O)ccc1Nc1ccccc1,2.2,48.5*,4.2,-0.2,-11.2,?
O=C(NCCN1CCNC1=O)c1ccc2sc([C@@H]3O[C@H](CO)[C@H](O)[C@H](O)[C@H]3O)nc2c1,-0.6,-7.0,·,·,·,·
Cc1cccc(C)c1OCC(=O)NNC(=S)NC(=O)C1CC1,-0.6,1.9,-2.4,-0.1,0.9,76.3*
COc1ccccc1N1CCCSC1=Nc1ccccc1,0.9,-2.0,·,·,·,·
Cc1cccc(N2C(=O)N3[C@H](c4ccc(Cl)cc4)[C@@H]4C(=O)N(C5CCCCC5)C(=O)[C@@H]4[C@]3(Cc3ccc(Cl)cc3)C2=O)c1,10.3*,0.4,1.8,-1.2,-3.9,5.8
O=C(O)c1ccc2c(c1)C(=O)N([C@H](Cc1cccc3ccccc13)C(=O)O)C2=O,0.1,7.3,·,·,·,·
Cc1ccc(S(=O)(=O)/N=C(/c2ccccc2)N2CCOCC2)c(C)c1,2.9,-3.9,6.8,0.0,2.1,81.2*
